# Assay results: ChEMBL document CHEMBL3244249, “Studies on vitamin D (calciferol) and its analogues. 15. 24-Nor-1alpha,25-dihydroxyvitamin D3 and 24-nor-25-hydroxy-5,6-trans-vitamin D3” (1978)
# Active and inactive are the calls of the source. The rule behind the calls is not given here.
# Tests used:
# Gallus gallus [1] = species on record: Gallus gallus; assay: Displacement of [3H]-1-alpha,25-(OH)2-D3 from chicken intestinal cytosol chromatin receptor after 30 mins by scintillation counting relative to 1-alpha,25-(OH)2-D3
# In short: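 Reconstituted chick intestinal cytosol–chromatin receptor system. Nonradioactive competitor plus tritiated 1α,25-(OH)2-D3 (2 × 10^-8 M, constant saturating) with chromatin (375 μg DNA) in cytosol, incubated 30 min at 25 °C. Chromatin reisolated by centrifugation, washed three times (0.5% Triton X-100, 0.01 M Tris-HCl pH 8.5), and bound tritium counted by liquid scintillation. Expressed as RCI, with 1α,25-(OH)2-D3 set at 100.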
# Gallus gallus [2] = assay: Induction of bone calcium mobilization in vitamin-D-deficient chicken assessed per 100 ml of serum at 163 nmol, ip using 45Ca2+ and 40Ca2+ after 5 to 36 hrs; assay type: functional, organism-based
# In short: (§1)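 Rachitic chicks given a single 163-nmol intraperitoneal dose and sampled between 5 and 36 h afterward. ICA and BCM were read by the Hibberd–Norman procedure: duodenal 45Ca2+/40Ca2+ load, then serum collected 30 min later. ICA was taken as serum radioactivity and BCM as serum calcium by atomic absorption.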
# Gallus gallus [3] = assay: Induction of intestinal calcium absorption in vitamin-D-deficient chicken assessed per 0.2 ml of plasma at 163 nmol, ip using 45Ca2+ and 40Ca2+ after 5 to 36 hrs; assay type: functional, organism-based; in short: as §1
# Gallus gallus [4] = assay: Induction of intestinal calcium absorption in vitamin-D-deficient chicken assessed per 0.2 ml of plasma at 15.5 nmol, ip using 45Ca2+ and 40Ca2+ after 14 hrs relative to control; assay type: functional
# In short: (§2)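 Rachitic White Leghorn cockerels (4 weeks on a rachitogenic low-calcium diet without vitamin D, zero-calcium diet for the final 3 days) dosed intraperitoneally. Under light ether anesthesia, 5 μCi 45Ca2+ plus 4 mg 40Ca2+ carrier was placed in the duodenum. Birds were decapitated after 30 min. 45Ca radioactivity counted per 0.2 mL serum aliquot (cpm ± SEM). The enhancement ratio is relative to vitamin D-deficient controls.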
# Gallus gallus [5] = assay: Induction of intestinal calcium absorption in vitamin-D-deficient chicken assessed per 0.2 ml of plasma at 62 nmol, ip using 45Ca2+ and 40Ca2+ after 14 hrs relative to control; assay type: functional; in short: as §2
# Gallus gallus [6] = assay: Induction of intestinal calcium absorption in vitamin-D-deficient chicken assessed per 0.2 ml of plasma at 62 nmol, ip using 45Ca2+ and 40Ca2+ after 18 hrs; assay type: functional; in short: as §2
# Gallus gallus [7] = assay: Induction of bone calcium mobilization in vitamin-D-deficient chicken assessed per 100 ml of serum at 3.1 nmol, ip using 45Ca2+ and 40Ca2+ after 14 hrs; assay type: functional
# In short: (§3)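 White Leghorn cockerels raised 4 weeks on a rachitogenic low-calcium diet without vitamin D, switched to a zero-calcium diet 3 days before assay. Analogue given intraperitoneally. Under light ether anesthesia, 5 μCi 45Ca2+ plus 4 mg 40Ca2+ carrier was put into the exposed duodenum. Birds were decapitated 30 min later and blood allowed to clot. Serum Ca2+ measured by atomic absorption on diluted serum, as mg/100 mL ± SEM.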
# Gallus gallus [8] = assay: Induction of intestinal calcium absorption in vitamin-D-deficient chicken assessed per 0.2 ml of plasma at 0.62 nmol, ip using 45Ca2+ and 40Ca2+ after 14 hrs; assay type: functional; in short: as §2
# Gallus gallus [9] = assay: Induction of bone calcium mobilization in vitamin-D-deficient chicken assessed per 100 ml of serum at 310 nmol, ip using 45Ca2+ and 40Ca2+ after 14 hrs; assay type: functional; in short: as §3
# Gallus gallus [10] = assay: Induction of bone calcium mobilization in vitamin-D-deficient chicken assessed per 100 ml of serum at 15.5 nmol, ip using 45Ca2+ and 40Ca2+ after 14 hrs; assay type: functional; in short: as §3
# Gallus gallus [11] = assay: Induction of intestinal calcium absorption in vitamin-D-deficient chicken assessed per 0.2 ml of plasma at 62 nmol, ip using 45Ca2+ and 40Ca2+ after 36 hrs relative to control; assay type: functional; in short: as §2
# Gallus gallus [12] = assay: Induction of intestinal calcium absorption in vitamin-D-deficient chicken assessed per 0.2 ml of plasma at 62 nmol, ip using 45Ca2+ and 40Ca2+ after 36 hrs; assay type: functional; in short: as §2
# Gallus gallus [13] = assay: Induction of bone calcium mobilization in vitamin-D-deficient chicken assessed per 100 ml of serum at 62 nmol, ip using 45Ca2+ and 40Ca2+ after 36 hrs; assay type: functional; in short: as §3
# Gallus gallus [14] = assay: Induction of intestinal calcium absorption in vitamin-D-deficient chicken assessed per 0.2 ml of plasma at 3.1 nmol, ip using 45Ca2+ and 40Ca2+ after 14 hrs; assay type: functional; in short: as §2
# Gallus gallus [15] = assay: Induction of intestinal calcium absorption in vitamin-D-deficient chicken assessed per 0.2 ml of plasma at 62 nmol, ip using 45Ca2+ and 40Ca2+ after 14 hrs; assay type: functional; in short: as §2
# Gallus gallus [16] = assay: Induction of bone calcium mobilization in vitamin-D-deficient chicken assessed per 100 ml of serum at 62 nmol, ip using 45Ca2+ and 40Ca2+ after 24 hrs; assay type: functional; in short: as §3
# Gallus gallus [17] = assay: Induction of intestinal calcium absorption in vitamin-D-deficient chicken assessed per 0.2 ml of plasma at 15.5 nmol, ip using 45Ca2+ and 40Ca2+ after 14 hrs; assay type: functional; in short: as §2
# Gallus gallus [18] = assay: Induction of intestinal calcium absorption in vitamin-D-deficient chicken assessed per 0.2 ml of plasma at 3.1 nmol, ip using 45Ca2+ and 40Ca2+ after 14 hrs relative to control; assay type: functional; in short: as §2
# Gallus gallus [19] = assay: Induction of intestinal calcium absorption in vitamin-D-deficient chicken assessed per 0.2 ml of plasma at 62 nmol, ip using 45Ca2+ and 40Ca2+ after 24 hrs relative to control; assay type: functional; in short: as §2
# Gallus gallus [20] = assay: Induction of bone calcium mobilization in vitamin-D-deficient chicken assessed per 100 ml of serum at 0.62 nmol, ip using 45Ca2+ and 40Ca2+ after 14 hrs; assay type: functional; in short: as §3
# Gallus gallus [21] = assay: Induction of intestinal calcium absorption in vitamin-D-deficient chicken assessed per 0.2 ml of plasma at 310 nmol, ip using 45Ca2+ and 40Ca2+ after 14 hrs relative to control; assay type: functional; in short: as §2
# Gallus gallus [22] = assay: Induction of intestinal calcium absorption in vitamin-D-deficient chicken assessed per 0.2 ml of plasma at 62 nmol, ip using 45Ca2+ and 40Ca2+ after 24 hrs; assay type: functional; in short: as §2
# Gallus gallus [23] = assay: Induction of intestinal calcium absorption in vitamin-D-deficient chicken assessed per 0.2 ml of plasma at 0.62 nmol, ip using 45Ca2+ and 40Ca2+ after 14 hrs relative to control; assay type: functional; in short: as §2
# Gallus gallus [24] = assay: Induction of bone calcium mobilization in vitamin-D-deficient chicken assessed per 100 ml of serum at 62 nmol, ip using 45Ca2+ and 40Ca2+ after 14 hrs; assay type: functional; in short: as §3
# Gallus gallus [25] = assay: Induction of intestinal calcium absorption in vitamin-D-deficient chicken assessed per 0.2 ml of plasma at 310 nmol, ip using 45Ca2+ and 40Ca2+ after 14 hrs; assay type: functional; in short: as §2
# Gallus gallus [26] = assay: Induction of bone calcium mobilization in vitamin-D-deficient chicken assessed per 100 ml of serum at 62 nmol, ip using 45Ca2+ and 40Ca2+ after 18 hrs; assay type: functional; in short: as §3
# Gallus gallus [27] = assay: Induction of intestinal calcium absorption in vitamin-D-deficient chicken assessed per 0.2 ml of plasma at 62 nmol, ip using 45Ca2+ and 40Ca2+ after 18 hrs relative to control; assay type: functional; in short: as §2
# Gallus gallus [28] = assay: Induction of bone calcium mobilization in vitamin-D-deficient chicken assessed per 100 ml of serum at 3.3 nmol, ip using 45Ca2+ and 40Ca2+ after 24 hrs; assay type: functional; in short: as §3
# Gallus gallus [29] = assay: Induction of intestinal calcium absorption in vitamin-D-deficient chicken assessed per 0.2 ml of plasma at 3.3 nmol, ip using 45Ca2+ and 40Ca2+ after 24 hrs relative to control; assay type: functional; in short: as §2
# Gallus gallus [30] = assay: Induction of intestinal calcium absorption in vitamin-D-deficient chicken assessed per 0.2 ml of plasma at 3.3 nmol, ip using 45Ca2+ and 40Ca2+ after 24 hrs; assay type: functional; in short: as §2
# Gallus gallus [31] = assay: Induction of intestinal calcium absorption in vitamin-D-deficient chicken assessed per 0.2 ml of plasma at 3 nmol, ip using 45Ca2+ and 40Ca2+ after 12 hrs; assay type: functional; in short: as §2
# Gallus gallus [32] = assay: Induction of intestinal calcium absorption in vitamin-D-deficient chicken assessed per 0.2 ml of plasma at 0.60 nmol, ip using 45Ca2+ and 40Ca2+ after 12 hrs relative to control; assay type: functional; in short: as §2
# Gallus gallus [33] = assay: Induction of intestinal calcium absorption in vitamin-D-deficient chicken assessed per 0.2 ml of plasma at 0.60 nmol, ip using 45Ca2+ and 40Ca2+ after 12 hrs; assay type: functional; in short: as §2
# Gallus gallus [34] = assay: Induction of bone calcium mobilization in vitamin-D-deficient chicken assessed per 100 ml of serum at 0.60 nmol, ip using 45Ca2+ and 40Ca2+ after 12 hrs; assay type: functional; in short: as §3
# Gallus gallus [35] = assay: Induction of intestinal calcium absorption in vitamin-D-deficient chicken assessed per 0.2 ml of plasma at 3 nmol, ip using 45Ca2+ and 40Ca2+ after 12 hrs relative to control; assay type: functional; in short: as §2
# Gallus gallus [36] = assay: Induction of bone calcium mobilization in vitamin-D-deficient chicken assessed per 100 ml of serum at 3 nmol, ip using 45Ca2+ and 40Ca2+ after 12 hrs; assay type: functional; in short: as §3
smiles,measurement,setting,value
C=C1CC[C@H](O)C/C1=C\C=C1/CCC[C@]2(C)[C@@H]([C@H](C)CCC(C)(C)O)CC[C@@H]12,RCI,Gallus gallus [1],0.1%
same,Activity,Gallus gallus [2],inactive
same,Activity,Gallus gallus [3],inactive
C=C1/C(=C\C=C2/CCC[C@]3(C)[C@@H]([C@H](C)CCC(C)(C)O)CC[C@@H]23)C[C@@H](O)C[C@@H]1O,Ratio,Gallus gallus [4],1.3
same,Ratio,Gallus gallus [5],1.8
same,Activity,Gallus gallus [6],1470 cpm
same,Activity,Gallus gallus [7],4.4 mg
same,Activity,Gallus gallus [8],420 cpm
same,Activity,Gallus gallus [9],6.5 mg
same,Activity,Gallus gallus [10],5.1 mg
same,Ratio,Gallus gallus [11],1.1
same,Activity,Gallus gallus [12],590 cpm
same,Activity,Gallus gallus [13],4.3 mg
same,Activity,Gallus gallus [14],560 cpm
same,Activity,Gallus gallus [15],930 cpm
same,Activity,Gallus gallus [16],5.4 mg
same,Activity,Gallus gallus [17],680 cpm
same,Ratio,Gallus gallus [18],1.1
same,RCI,Gallus gallus [1],46%
same,Ratio,Gallus gallus [19],1.5
same,Activity,Gallus gallus [20],4.8 mg
same,Ratio,Gallus gallus [21],2.9
same,Activity,Gallus gallus [22],770 cpm
same,Ratio,Gallus gallus [23],0.8
same,Activity,Gallus gallus [24],5 mg
same,Activity,Gallus gallus [25],1530 cpm
same,Activity,Gallus gallus [26],5.6 mg
same,Ratio,Gallus gallus [27],2.8
C=C1CC[C@H](O)C/C1=C\C=C1/CCC[C@]2(C)[C@@H]([C@H](C)CCCCC(C)(C)O)CC[C@@H]12,RCI,Gallus gallus [1],0.066%
C=C1CC[C@H](O)C/C1=C/C=C1\CCC[C@]2(C)[C@@H]([C@H](C)CCCC(C)C)CC[C@@H]12 [CHOLECALCIFEROL],Activity,Gallus gallus [28],6.3 mg
same,Ratio,Gallus gallus [29],4.6
same,Activity,Gallus gallus [30],2430 cpm
C=C1/C(=C\C=C2/CCC[C@]3(C)[C@@H]([C@H](C)CCCC(C)(C)O)CC[C@@H]23)C[C@@H](O)C[C@@H]1O [CALCITRIOL],Activity,Gallus gallus [31],1320 cpm
same,Ratio,Gallus gallus [32],3.1
same,Activity,Gallus gallus [33],1630 cpm
same,Activity,Gallus gallus [34],6.6 mg
same,Activity,Gallus gallus [2],Active
same,Activity,Gallus gallus [3],Active
same,Ratio,Gallus gallus [35],2.5
same,Activity,Gallus gallus [36],6.1 mg
C=C1CC[C@H](O)C/C1=C/C=C1\CCC[C@]2(C)[C@@H]([C@H](C)CCCC(C)(C)O)CC[C@@H]12,Activity,Gallus gallus [2],Active
same,Activity,Gallus gallus [3],Active
C=C1CC[C@H](O)C/C1=C\C=C1/CCC[C@]2(C)[C@@H]([C@H](C)CCCC(C)(C)O)CC[C@@H]12,RCI,Gallus gallus [1],0.58%
same,Activity,Gallus gallus [2],Active
same,Activity,Gallus gallus [3],Active
